Assay outcomes (PubChem BioAssay)
Compounds with a hit are over-represented: about 1.9% of the library has one in this group of screens.
NPY-Y1 PAM-ag: potentiates or activates human NPY-Y1 receptor | P25929 | hit rate 0.37% among 220,000 | NPY-Y1 expressing cells, potentiator/agonist activation | activation, % at 3.6 µM; in the data active = activation above about 33%, passing the limit was not always enough;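 also: cells stimulated with NPY at EC10 then isoproterenol at EC100; 0% = low agonist plus stimulus and 100% = saturating agonist plus stimulus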
Target sequence (P25929 whole entry, looked up): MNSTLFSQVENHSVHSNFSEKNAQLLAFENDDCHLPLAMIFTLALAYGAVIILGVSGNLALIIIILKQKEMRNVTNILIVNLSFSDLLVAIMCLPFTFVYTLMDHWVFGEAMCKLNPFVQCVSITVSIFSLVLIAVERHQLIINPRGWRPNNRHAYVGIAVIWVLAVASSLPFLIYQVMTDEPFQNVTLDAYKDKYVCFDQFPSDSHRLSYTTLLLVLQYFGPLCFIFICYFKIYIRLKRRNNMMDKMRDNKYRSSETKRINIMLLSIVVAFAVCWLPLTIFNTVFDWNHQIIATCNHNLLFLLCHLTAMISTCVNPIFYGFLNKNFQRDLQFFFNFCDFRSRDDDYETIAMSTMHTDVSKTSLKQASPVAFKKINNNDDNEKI
NPY-Y2 PAM-ag: potentiators or agonists of human neuropeptide Y receptor Y2 | hit rate 0.45% among 220,000 | cells expressing NPY-Y2, potentiator/agonist read-out | activation, % at 3.6 µM | P49146; in the data active = activation above about 27%;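 also: cells stimulated with NPY near EC25 plus isoproterenol at EC100; 0% = vehicle plus submaximal agonist and 100% = vehicle plus saturating agonist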
Target sequence (P49146 whole entry, looked up): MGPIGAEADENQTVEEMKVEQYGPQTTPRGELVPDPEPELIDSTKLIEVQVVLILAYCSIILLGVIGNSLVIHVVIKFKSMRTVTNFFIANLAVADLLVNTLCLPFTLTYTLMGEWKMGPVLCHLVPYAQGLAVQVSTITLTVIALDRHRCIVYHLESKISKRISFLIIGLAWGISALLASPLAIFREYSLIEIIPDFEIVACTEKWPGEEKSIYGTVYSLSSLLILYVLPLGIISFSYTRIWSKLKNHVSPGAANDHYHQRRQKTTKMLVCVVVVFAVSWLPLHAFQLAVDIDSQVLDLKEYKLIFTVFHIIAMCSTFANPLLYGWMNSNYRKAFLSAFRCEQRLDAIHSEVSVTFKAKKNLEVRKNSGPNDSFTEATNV
NPY-Y1 antag: antagonists of human neuropeptide Y receptor Y1; AID 1040; hit rate 1% among 200,000; P25929; HEK293-CNG Y1 cells, membrane potential fluorescence; NPY at EC95, then isoproterenol; inhibition, % at 3.6 µM;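 active = inhibition above the campaign mean inhibition of all tested compounds plus 3 SD, cut at about 20% in these data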;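 also: 0% = DMSO wells given NPY plus isoproterenol and 100% = isoproterenol alone without NPY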
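Material: HEK293 cells co-expressing NPY Y1 receptor and cyclic-nucleotide gated channel. Timing: compound incubation 1 h at room temperature, readout 45 min post-stimulation. Signal: fluorescence, membrane potential probe.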
NPY-Y2 antag: blocks the human neuropeptide Y Y2 receptor. AID 793. P49146. NPY-Y2 expressing cells, antagonist mode. inhibition, % at 2.7 µM. hit rate 0.99% among 140,000; in the data active = inhibition above about 17%;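 also: 0% = vehicle with agonist challenge and 100% = reference antagonist with challenge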
NPY-Y1 confirm: human NPY-Y1 potentiation or agonism, confirmation; shares compounds with NPY-Y1 PAM-ag; cell-based NPY-Y1 potentiator/agonist assay; activation, % at 3.6 µM; hit rate 20% among 280; AID 1546; in the data active = activation above about 45%;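 also: cells challenged with NPY at its EC10 plus isoproterenol stimulus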
NPY-Y2 counter: NPY-Y2 potentiation or agonism as NPY-Y1 counter-screen; shares compounds with NPY-Y1 PAM-ag; HEK293-CNG cells, membrane-potential fluorescence (FLIPR), 1536-well; activation, % at 3.6 µM; hit rate 20% among 280
NPY-Y1 agonist: activates human NPY-Y1, counter-screen for NPY-Y1 potentiators; activation, % at 3.6 µM; shares compounds with NPY-Y1 PAM-ag; HEK293 Y1-CNGC, membrane potential fluorescence, agonist mode; hit rate 50% among 280;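 active = percent activation above the mean of DMSO-only control wells plus 3 SD of those wells, cut at about 18% in these data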;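 also: cells challenged with isoproterenol plus Ro 20-1724 with no NPY in test wells; Y1 agonism lowers isoproterenol-driven cAMP and reduces probe fluorescence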
NPY-Y2 ag: human NPY-Y2 agonism as NPY-Y1 counter-screen | hit rate 67% among 280 | activation, % at 3.6 µM | HEK293 Y2-CNGC, membrane potential fluorescence, agonist mode | shares compounds with NPY-Y1 PAM-ag;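 active = activation above the solvent-only control wells' mean plus 3 SD, cut at about 11% in these data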;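 also: 0% = DMSO with isoproterenol and 100% = 40 nM NPY maximal response; agonism lowers cAMP so well fluorescence drops in active wells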
CNGC inh 2: blocks cyclic nucleotide gated channel in NPY-Y1 counter-screen | hit rate 42% among 280 | HEK293-CNG parental, isoproterenol cAMP, membrane potential fluorescence | AID 1704 | shares compounds with NPY-Y1 PAM-ag | inhibition, % at 3.6 µM;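 active = inhibition above the mean of stimulated solvent-only control wells plus 3 SD, cut at about 22% in these data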;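 also: 0% = isoproterenol-stimulated DMSO wells and 100% = unstimulated DMSO wells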
NPY-Y2 confirm: confirmation of human NPY-Y2 receptor potentiators or agonists; shares compounds with NPY-Y2 PAM-ag; cell-based NPY-Y2 potentiator/agonist assay; activation, % at 3.6 µM; hit rate 20% among 450
NPY-Y1 potentiator: potentiates or activates NPY-Y1, counter-screen for NPY-Y2 hits | activation, % at 3.6 µM | hit rate 20% among 450 | shares compounds with NPY-Y2 PAM-ag | Y1 HEK293-CNG cells, membrane potential fluorescence | AID 1651; in the data active = activation above about 45%;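 also: cells stimulated with submaximal NPY then isoproterenol with phosphodiesterase inhibitor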
NPY-Y1 ag 2: activates human NPY-Y1, counter-screen for NPY-Y2 potentiators | shares compounds with NPY-Y2 PAM-ag | HEK293 Y1-CNGC, membrane potential fluorescence, agonism | activation, % at 3.6 µM | hit rate 37% among 450;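 active = activation above the mean of DMSO-only control wells plus 3 SD, cut at about 18% in these data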;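 also: cells stimulated with 1 µM isoproterenol plus the PDE inhibitor Ro 20-1724; 0% = isoproterenol with DMSO and no NPY and 100% = 40 nM NPY; Y1 agonists lower the membrane potential dye signal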
CNGC inh: blocks CNG channel activity, counter-screen for NPY-Y2 potentiators | hit rate 32% among 450 | AID 1703 | HEK293-CNG parental, isoproterenol cAMP, membrane potential fluorescence | inhibition, % at 3.6 µM | shares compounds with NPY-Y2 PAM-ag;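 active = inhibition above the control-well mean plus 3 SD of those wells, cut at about 22% in these data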;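 also: 0% = DMSO with isoproterenol and 100% = DMSO without isoproterenol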
Y2 agonist ctr: NPY-Y2 agonism, counter-screen for Y2 potentiators; AID 1710; activation, % at 3.6 µM; shares compounds with NPY-Y2 PAM-ag; hit rate 56% among 450; HEK293 Y2/CNGC cells, membrane potential fluorescence, agonist mode;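 active = activation above the mean of solvent-only control wells plus 3 SD, cut at about 10% in these data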;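 also: cells stimulated by isoproterenol with no NPY added so direct agonism is tested; 0% = DMSO with isoproterenol alone and 100% = NPY at EC100 plus isoproterenol; agonism lowers probe fluorescence through less cAMP and CNG channel opening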
Active calls of the source: *; · = not tested or not shown. Rule as the data show it, unless noted: active = activation above about 33%; inactive = the rest.

SMILES	NPY-Y1 PAM-ag	NPY-Y2 PAM-ag	NPY-Y1 antag	NPY-Y2 antag	NPY-Y2 confirm	NPY-Y1 potentiator	NPY-Y1 ag 2	CNGC inh	Y2 agonist ctr	others
COc1cccc(C(=O)NNC2OC(CO)C(O)C2O)c1 (stereo not given)	-17	1	-4	·	·	·	·	·	·
CCOC(=O)Cn1c(=O)oc2cc(S(=O)(=O)NCc3cccs3)ccc21	33*	27	-9	2	·	·	·	·	·	NPY-Y1 confirm=48*;NPY-Y2 counter=27;NPY-Y1 agonist=46*;NPY-Y2 ag=29*;CNGC inh 2=61*
Cc1cc(C)n(-c2nnc(C)n2/N=C/c2ccco2)n1	4	-7	-3	-1	·	·	·	·	·
Cc1ccc(S(=O)(=O)N(CC(=O)Nc2ccccc2C(=O)O)c2ccc(Cl)cc2)cc1	44*	3	4	·	·	·	·	·	·	NPY-Y1 confirm=8;NPY-Y2 counter=4;NPY-Y1 agonist=5;NPY-Y2 ag=20*;CNGC inh 2=7
O=S(=O)(c1cccc(NC(=S)N2CCN(c3cccc(Cl)c3)CC2)c1)C(F)F	7	30*	-4	-3	10	-1	7	13	17*
COc1ccc(C)cc1NC(=O)c1ccccc1NS(=O)(=O)c1ccc(Cl)s1	-2	58*	7	·	-6	-46	-30	-23	-11
COc1ccc2nc(NC(=O)CSc3nccc(C)n3)sc2c1	20	35*	-10	-6	25	46*	53*	40*	51*
Clc1ccccc1C1=CC(c2ccco2)n2ncnc2N1 (stereo not given)	5	8	·	·	·	·	·	·	·
COc1ccc(S(N)(=O)=O)cc1C(=O)NCCCN1CCN(c2ccccc2OC)CC1	13	76*	-2	2	-7	3	-17	-6	-1
Cc1sc2nc(SCc3ccc(C(=O)O)cc3)n(Cc3ccco3)c(=O)c2c1C	27	56*	·	·	24	29	32*	17	22*
O=C(CCCCl)NC(=S)Nc1ccc(N2CCOCC2)cc1	8	-1	·	·	·	·	·	·	·
Nc1ncnc(Oc2cccc3cccnc23)c1[N+](=O)[O-]	-1	-21	2	·	·	·	·	·	·
COc1ccc(/C=N/NC(=O)c2cccc(NC(C)=O)c2)c(C(=O)O)c1OC	-13	1	1	·	·	·	·	·	·
O=C(NCc1ccccc1Cl)NCc1ccccc1Cl	12	99*	·	·	-6	-7	-17	-4	5
Cc1nn(-c2ccccc2)c(Cl)c1C(=O)NCCCCNC(=O)c1c(C)nn(-c2ccccc2)c1Cl	-4	1	6	-2	·	·	·	·	·
COc1cscc1C(=O)O	-10	2	·	·	·	·	·	·	·
Cc1ccc(C(C)C)c(OCC(=O)Nc2ccccc2N2CCN(C)CC2)c1	-35	-8	7	8	·	·	·	·	·
CCc1ccc(/C(C)=N\Nc2ccc([N+](=O)[O-])cc2)cc1	37	39*	-6	-4	20	27	24*	30*	30*
CS(=O)(=O)N1CCN(c2ccccc2NC(=O)Cc2ccccc2)CC1	-22	-3	7	9	·	·	·	·	·
O=C1COc2ccc(C(=O)COC(=O)c3ccco3)cc2N1	8	-3	·	·	·	·	·	·	·
N#C/C(=N\Nc1ccc(Cl)cc1)C(=O)c1ccsc1	36	59*	·	·	13	-10	-5	-1	6
O=[N+]([O-])c1ccccc1-c1cc(-c2cc(Cl)ccc2O)n[nH]1	36	31*	-9	-8	50*	59*	52*	54*	60*
O=C(COc1ccc(Cl)cc1)Nc1ccc(Cc2ccncc2)cc1	62*	25	-5	1	·	·	·	·	·	NPY-Y1 confirm=-48;NPY-Y2 counter=-8;NPY-Y1 agonist=-35;NPY-Y2 ag=-8;CNGC inh 2=-12
Cc1ccc(-c2cnn(-c3cccc(C(F)(F)F)c3)c2N)cc1	29	35*	-2	9	52*	58*	44*	32*	60*
COC(=O)c1sccc1NS(=O)(=O)c1ccc(OC)cc1	-35	31*	4	0	-5	-8	-8	-9	5
SMILES	NPY-Y1 PAM-ag	NPY-Y2 PAM-ag	NPY-Y1 antag	NPY-Y2 antag	NPY-Y2 confirm	NPY-Y1 potentiator	NPY-Y1 ag 2	CNGC inh	Y2 agonist ctr	others
O=C(CCl)N=c1sccn1Cc1cccc2ccccc12	8	27*	-2	·	-4	-8	-11	14	3
CS(=O)(=O)NCc1nnc(SCc2ccc(C(F)(F)F)cc2)o1	1	102*	·	·	2	2	-1	-3	8
O=C(O)C1CC=CCC1C(=O)N1CCN(c2nc(-c3ccccc3)c3ccccc3n2)CC1 (stereo not given)	43	37*	14	7	17	2	18*	-6	14*
CCOC(=O)NC(=O)C(/C=N/c1sccc1C(=O)OC)=C(\C)O	17	4	-4	·	·	·	·	·	·
CC(C)C(c1nnnn1Cc1ccco1)N1CCN(C2CCCC2)CC1 (stereo not given)	1	2	6	8	·	·	·	·	·
COc1ccc(CNC(=O)C2CCCN(Cc3nc(-c4cccc(C)c4)oc3C)C2)cc1 (stereo not given)	-22	-23	3	·	·	·	·	·	·
Oc1ccc(Cl)cc1-c1cc(-c2ccco2)[nH]n1	41	29*	-7	-6	26	38	33*	24*	31*
Cc1ccc(O)c(C2=NCCNC(C(F)(F)F)=C2)c1	20	1	-2	1	·	·	·	·	·
Cc1ccc2sc(N(CCCN(C)C)C(=O)c3ccc(Br)s3)nc2c1C	29	52*	17	·	69*	78*	84*	62*	65*
CC(C)(C)c1ccc(C(=O)O)c(C(=O)c2ccc(C(=O)O)cc2)c1	-4	-5	·	·	·	·	·	·	·
Cc1ccc2sc(N(CCCN(C)C)C(=O)c3nc4ccccc4s3)nc2c1C	-17	-7	7	·	·	·	·	·	·
Cc1cccc2c(N)c3c(nc12)CCCC3 (tested in a mixture with another compound)	33	49*	5	·	52*	64*	-1	10	48*
O=C1C2CC=CCC2C(=O)N1c1ccc(NCCc2ccc(O)cc2)c([N+](=O)[O-])c1 (stereo not given)	40	46*	-10	-2	5	-2	4	10	13*
CCOC(=O)c1ccc(-n2c(=S)sc3c(=O)[nH]c(C)nc32)cc1	28	35*	-8	4	6	11	11	-7	12*
